ChEMBL document CHEMBL1145471, “Small molecule regulators of autophagy identified by an image-based high-throughput screen” (Proc Natl Acad Sci U S A, 2007)

What was measured:
Format in all cases: functional
H4 [1] = assay: Increase in long-lived protein degradation in human H4 cells after 24 hrs relative to control; design: concentration or dose not given beside the values
H4 [2] = assay: Increase in light chain 3-GFP+ autophagosome vesicle intensity per cell in human H4 cells at 6.5 uM after 24 hrs by high throughput fluorescence microscopy relative to control
Method in brief: (§1)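 H4 cells stably expressing LC3-GFP, seeded in 96-well plates and exposed to compound for 24 h; fixed in 4% paraformaldehyde, nuclei stained with 3 μg/ml DAPI. Automated fluorescence microscopy scored number, size and intensity of LC3-GFP spots; values expressed relative to DMSO-treated wells, rapamycin positive control. Triplicate wells, mean ± SD; experiments repeated three times.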

H4 [3] = assay: Induction of light chain 3-GFP level in human H4 cells at 6.5 uM after 24 hrs by high throughput fluorescence microscopy relative to control
Method in brief: (§2)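 H4 cells stably expressing LC3-GFP, kept in DMEM/10% FBS at 37°C, 5% CO2, were seeded in 96-well plates and exposed to compound for 24 h. Cells were then fixed in 4% paraformaldehyde and stained with 3 μg/ml DAPI. Automated fluorescence microscopy scored the number, size and intensity of LC3-GFP spots. Values are percent of DMSO wells, in triplicate, mean ± SD. Rapamycin served as positive control.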

H4 [4] = assay: Increase in long-lived protein degradation in human H4 cells after 1 hr relative to control; design: concentration or dose not given beside the values
H4 [5] = assay: Increase in long-lived protein degradation in human H4 cells after 4 hrs relative to control; design: concentration or dose not given beside the values
H4 [6] = assay: Decrease in FYVE-RFP+ vesicle intensity per cell in human H4 cells after 2 hrs relative to control; design: concentration or dose not given beside the values
Method in brief: (§3)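 H4 cells stably expressing FYVE-RFP (H4-FYVE), grown in DMEM with 10% FBS, penicillin/streptomycin and 2 mM L-glutamine at 37°C, 5% CO2, seeded in 96-well plates and exposed to compound. Fixed in 4% paraformaldehyde, nuclei stained with 3 μg/ml DAPI, FYVE-RFP+ vesicles quantified by high-throughput fluorescence microscopy against DMSO control. Triplicate wells, mean ± SD.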

H4 [7] = assay: Decrease in FYVE-RFP+ vesicle intensity per cell in human H4 cells after 4 hrs relative to control; design: concentration or dose not given beside the values; method in brief: as §3
H4 [8] = assay: Decrease in FYVE-RFP+ vesicle intensity per cell in human H4 cells after 8 hrs relative to control; design: concentration or dose not given beside the values; method in brief: as §3
H4 [9] = assay: Increase in light chain 3-GFP+ autophagosome vesicle area per cell in human H4 cells at 6.5 uM after 24 hrs by high throughput fluorescence microscopy relative to control; method in brief: as §1
H4 [10] = assay: Increase in light chain 3-GFP+ autophagosome vesicle number per cell in human H4 cells at 6.5 uM after 24 hrs by high throughput fluorescence microscopy relative to control; method in brief: as §2
H4 [11] = assay: Increase in long-lived protein degradation in human H4 cells after 2 hrs relative to control; design: concentration or dose not given beside the values
H4 [12] = assay: Increase in light chain 3-GFP+ autophagosome vesicle area per cell in human H4 cells at 6.3 uM after 24 hrs by high throughput fluorescence microscopy relative to control; method in brief: as §1
H4 [13] = assay: Effect on FYVE-RFP+ vesicle intensity per cell in human H4 cells after 8 hrs relative to control; design: concentration or dose not given beside the values; method in brief: as §3
H4 [14] = assay: Effect on FYVE-RFP+ vesicle intensity per cell in human H4 cells after 2 hrs relative to control; design: concentration or dose not given beside the values; method in brief: as §3
H4 [15] = assay: Effect on FYVE-RFP+ vesicle intensity per cell in human H4 cells after 4 hrs relative to control; design: concentration or dose not given beside the values; method in brief: as §3
H4 [16] = assay: Increase in light chain 3-GFP+ autophagosome vesicle number per cell in human H4 cells at 6.3 uM after 24 hrs by high throughput fluorescence microscopy relative to control; method in brief: as §2
H4 [17] = assay: Induction of light chain 3-GFP level in human H4 cells at 6.3 uM after 24 hrs by high throughput fluorescence microscopy relative to control; method in brief: as §2
H4 [18] = assay: Increase in light chain 3-GFP+ autophagosome vesicle intensity per cell in human H4 cells at 6.3 uM after 24 hrs by high throughput fluorescence microscopy relative to control; method in brief: as §1
H4 [19] = assay: Increase in light chain 3-GFP+ autophagosome vesicle intensity per cell in human H4 cells at 4.3 uM after 24 hrs by high throughput fluorescence microscopy relative to control
Method in brief: (§4)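 H4 cells stably expressing LC3-GFP were grown in DMEM with 10% FBS and 2 mM L-glutamine at 37°C, 5% CO2. They were exposed to each compound for 24 h, with DMSO as negative and rapamycin as positive control. Cells were then fixed in 4% paraformaldehyde and stained with 3 μg/ml DAPI. High-throughput fluorescence imaging scored LC3-GFP spot number, size and intensity, expressed relative to DMSO. Mean ± SD of triplicates; experiments repeated three times.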

H4 [20] = assay: Increase in light chain 3-GFP+ autophagosome vesicle area per cell in human H4 cells at 4.3 uM after 24 hrs by high throughput fluorescence microscopy relative to control
Method in brief: (§5)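 H4 cells stably expressing LC3-GFP, seeded in 96-well plates and exposed to compound for 24 h; screening concentrations were 3–12 μM, with rapamycin 0.22 μM and bafilomycin A1 0.40 μM. Cells fixed in 4% paraformaldehyde and stained with 3 μg/ml DAPI. Number, size and intensity of LC3-GFP spots measured by high-throughput fluorescence microscopy and expressed as percent of DMSO-treated wells. Rapamycin was the positive control. Triplicate wells, mean ± SD; experiments repeated three times.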

H4 [21] = assay: Induction of light chain 3-GFP level in human H4 cells at 4.3 uM after 24 hrs by high throughput fluorescence microscopy relative to control
Method in brief: (§6)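 H4 cells stably expressing LC3-GFP, grown in DMEM with 10% FBS, penicillin/streptomycin and 2 mM L-glutamine at 37°C, 5% CO2. Cells were seeded in 96-well plates and exposed to library compounds at 3–12 μM for 24 h, then fixed in 4% paraformaldehyde and stained with 3 μg/ml DAPI. LC3-GFP spot number, size and intensity were measured by high-throughput fluorescence microscopy and expressed relative to DMSO. Triplicates, mean ± SD.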

H4 [22] = assay: Increase in light chain 3-GFP+ autophagosome vesicle number per cell in human H4 cells at 4.3 uM after 24 hrs by high throughput fluorescence microscopy relative to control; method in brief: as §4
H4 [23] = assay: Increase in light chain 3-GFP+ autophagosome vesicle intensity per cell in human H4 cells at 4.5 uM after 24 hrs by high throughput fluorescence microscopy relative to control; method in brief: as §4
H4 [24] = assay: Increase in light chain 3-GFP+ autophagosome vesicle number per cell in human H4 cells at 4.5 uM after 24 hrs by high throughput fluorescence microscopy relative to control; method in brief: as §4
H4 [25] = assay: Increase in light chain 3-GFP+ autophagosome vesicle area per cell in human H4 cells at 4.5 uM after 24 hrs by high throughput fluorescence microscopy relative to control; method in brief: as §5
H4 [26] = assay: Induction of light chain 3-GFP level in human H4 cells at 4.5 uM after 24 hrs by high throughput fluorescence microscopy relative to control; method in brief: as §6
H4 [27] = assay: Induction of light chain 3-GFP level in human H4 cells at 4.8 uM after 24 hrs by high throughput fluorescence microscopy relative to control; method in brief: as §2
H4 [28] = assay: Increase in light chain 3-GFP+ autophagosome vesicle intensity per cell in human H4 cells at 4.8 uM after 24 hrs by high throughput fluorescence microscopy relative to control; method in brief: as §1
H4 [29] = assay: Increase in light chain 3-GFP+ autophagosome vesicle number per cell in human H4 cells at 4.8 uM after 24 hrs by high throughput fluorescence microscopy relative to control; method in brief: as §2
H4 [30] = assay: Increase in light chain 3-GFP+ autophagosome vesicle area per cell in human H4 cells at 4.8 uM after 24 hrs by high throughput fluorescence microscopy relative to control; method in brief: as §1
H4 [31] = assay: Increase in light chain 3-GFP+ autophagosome vesicle intensity per cell in human H4 cells at 5.4 uM after 24 hrs by high throughput fluorescence microscopy relative to control; method in brief: as §1
H4 [32] = assay: Increase in light chain 3-GFP+ autophagosome vesicle area per cell in human H4 cells at 5.4 uM after 24 hrs by high throughput fluorescence microscopy relative to control; method in brief: as §1
H4 [33] = assay: Increase in light chain 3-GFP+ autophagosome vesicle number per cell in human H4 cells at 5.4 uM after 24 hrs by high throughput fluorescence microscopy relative to control; method in brief: as §2
H4 [34] = assay: Induction of light chain 3-GFP level in human H4 cells at 5.4 uM after 24 hrs by high throughput fluorescence microscopy relative to control; method in brief: as §2

Q: What does the source list for `COc1ccc2c(c[n+](C)c3c4cc5c(cc4ccc23)OCO5)c1OC.[Cl-]` [CHELERYTHRINE CHLORIDE]?
A: Activity (H4 [1]): 106.48%; Activity (H4 [2]): 213.88%; Activity (H4 [3]): 110.26%; Activity (H4 [4]): 101.43%; Activity (H4 [5]): 108.72%; Activity (H4 [6]): 30.83%; Activity (H4 [7]): 22.01%; Activity (H4 [8]): 33.84%; Activity (H4 [9]): 229.91%; Activity (H4 [10]): 195.46%; Activity (H4 [11]): 100.4%

Q: With `CCCNC(=O)[C@H]1O[C@@H]1C(=O)N[C@H](C(=O)N1CCC[C@H]1C(=O)OC)[C@@H](C)CC` as the compound, how does the Activity (H4 [1]) read?
A: 89.11%

Q: And the Activity (H4 [12])?
A: 239.2%

Q: What about the Activity (H4 [13]) of the same compound?
A: 86.43%

Q: And the Activity (H4 [14])?
A: 65.94%

Q: And the Activity (H4 [15])?
A: 79.82%

Q: And the Activity (H4 [4])?
A: 115.2%

Q: And the Activity (H4 [5])?
A: 81%

Q: What about the Activity (H4 [16]) of the same compound?
A: 197.44%

Q: What about the Activity (H4 [11]) of the same compound?
A: 110.18%

Q: What about the Activity (H4 [17]) of the same compound?
A: 132.2%

Q: And the Activity (H4 [18])?
A: 272.48%

Q: For `COc1cc([C@@H]2c3cc4c(cc3[C@@H](O[C@@H]3O[C@@H]5CO[C@@H](C)O[C@H]5[C@H](O)[C@H]3O)[C@H]3COC(=O)[C@H]23)OCO4)cc(OC)c1O` [ETOPOSIDE], which Activity (H4 [19]) is on record?
A: 335.9%

Q: And the Activity (H4 [20])?
A: 306.93%

Q: What about the Activity (H4 [21]) of the same compound?
A: 48.17%

Q: And the Activity (H4 [22])?
A: 275.6%

Q: What does the source list for `Cn1cc(C2=C(c3cn(CCCSC(=N)N)c4ccccc34)C(=O)NC2=O)c2ccccc21` [BISINDOLYLMALEIMIDE IX]?
A: Activity (H4 [23]): 240.67%; Activity (H4 [24]): 190.07%; Activity (H4 [25]): 190.1%; Activity (H4 [26]): 50.58%

Q: Which Activity (H4 [27]) does the source give for `CNc1ccc2oc(C[C@@H]3OC4(CC[C@@H]3C)O[C@H]([C@@H](C)C(=O)c3ccc[nH]3)[C@H](C)C[C@H]4C)nc2c1C(=O)O` (stereo not given in full) here?
A: 49.3%

Q: And the Activity (H4 [28])?
A: 15083%

Q: What about the Activity (H4 [29]) of the same compound?
A: 181.04%

Q: And the Activity (H4 [30])?
A: 172.66%

Q: Which Activity (H4 [31]) does the source give for `N#Cc1cc2c(OCC(O)CN3CCN(C(c4ccccc4)c4ccccc4)CC3)cccc2[nH]1` (stereo not given) here?
A: 329.96%

Q: And the Activity (H4 [1])?
A: 90.03%

Q: And the Activity (H4 [13])?
A: 72.4%

Q: And the Activity (H4 [14])?
A: 65.87%

Q: What about the Activity (H4 [15]) of the same compound?
A: 59.79%

Q: What about the Activity (H4 [32]) of the same compound?
A: 275.43%

Q: And the Activity (H4 [4])?
A: 90.63%

Q: And the Activity (H4 [5])?
A: 101.77%

Q: And the Activity (H4 [33])?
A: 224.74%

Q: What about the Activity (H4 [34]) of the same compound?
A: 94.7%

Q: And the Activity (H4 [11])?
A: 108.53%
